Reference: ChEMBL document CHEMBL3046311, “Synthesis and antifungal activities of alkyl N-(1,2,3-thiadiazole-4-carbonyl) carbamates and S-alkyl N-(1,2,3-thiadiazole-4-carbonyl) carbamothioates” (2005)

What was measured:
Assay type in all cases: functional
Details in all cases: read-out: GI
[1] = test system: Alternaria kikuchiana; assay: Fungistatic activity against Alternaria kikuchiana assessed as inhibition of mycelial growth measured at 5 ug/mL at 28 degC after 72 hr relative to control
In short: (§1)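 Compounds in acetone at stock levels of 500 and 50 µg/mL; 1 mL of stock mixed into 9 mL thawed potato dextrose agar at 50 °C and poured. Solidified plates were inoculated with a 4 mm mycelial disk, inverted, and held at 28 °C for 72 h. Water served as negative control, in triplicate. Inhibition was calculated as (C−T)/C × 100% from colony radii.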

[2] = test system: Fusarium graminearum; assay: Fungistatic activity against Fusarium graminearum assessed as inhibition of mycelial growth measured at 5 ug/mL at 28 degC after 72 hr relative to control
In short: (§2)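 Poisoned-food plate assay with Gibberella zeae. Compound in acetone (500 or 50 µg/mL stocks) is mixed 1:9 with molten potato dextrose agar at 50 °C and poured. Once set, plates are inoculated with a 4 mm mycelium disk, inverted, and held 72 h at 28 °C. Water is the negative control, run in triplicate. Colony radius is measured, and inhibition = (C−T)/C × 100%.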

[3] = test system: Fusarium graminearum; assay: Fungistatic activity against Fusarium graminearum assessed as inhibition of mycelial growth measured at 50 ug/mL at 28 degC after 72 hr relative to control; in short: as §2
[4] = test system: Alternaria kikuchiana; assay: Fungistatic activity against Alternaria kikuchiana assessed as inhibition of mycelial growth measured at 50 ug/mL at 28 degC after 72 hr relative to control; in short: as §1

| SMILES | inhibition of growth at 5 µg/mL [1] | inhibition of growth at 5 µg/mL [2] | inhibition of growth at 50 µg/mL [3] | inhibition of growth at 50 µg/mL [4] |
| --- | --- | --- | --- | --- |
| CC(C)CCOC(=O)NC(=O)c1csnn1 | 25% | 15% | 100% | 50% |
| CCCCCOC(=O)NC(=O)c1csnn1 | 36% | 4% | 42% | 45% |
| CCCCCCSC(=O)NC(=O)c1csnn1 | 4% | 25% | 75% | 27% |
| O=C(NC(=O)c1csnn1)OCCCCCCCCCCBr | 0% | 25% | 42% | 41% |
| O=C(NC(=O)c1csnn1)OCCCCCCCCCCCCBr | 13% | 6% | 21% | 36% |
| CCCCOC(=O)NC(=O)c1csnn1 | 23% | 6% | 11% | 50% |
| CCCCCCCOC(=O)NC(=O)c1csnn1 | 20% | 78% | 92% | 50% |
| CCCCCCCCCCCCCCCCOC(=O)NC(=O)c1csnn1 | 14% | 0% | 67% | 27% |
| O=C(NC(=O)c1csnn1)OC1CCCCC1 | 32% | 0% | 17% | 59% |
| CCCCCCCCOC(=O)NC(=O)c1csnn1 | 20% | 63% | 81% | 50% |
| CCCCSC(=O)NC(=O)c1csnn1 | 32% | 0% | 10% | 36% |
| CCCSC(=O)NC(=O)c1csnn1 | 9% | 27% | 54% | 36% |
| CCCCCCCCCOC(=O)NC(=O)c1csnn1 | 27% | 23% | 60% | 50% |
| CCCCCCCCCCCCCCOC(=O)NC(=O)c1csnn1 | 15% | 0% | 100% | 50% |
| CCCCCCCCCCOC(=O)NC(=O)c1csnn1 | 54% | 42% | 75% | 54% |
| CCCCCCCSC(=O)NC(=O)c1csnn1 | 4% | 12% | 35% | 32% |
| CCCCCCOC(=O)NC(=O)c1csnn1 | 54% | 23% | 92% | 90.7% |
| CCCCCCCCCCCOC(=O)NC(=O)c1csnn1 | 10% | 59% | 78% | 40% |
| CCCCCCCCSC(=O)NC(=O)c1csnn1 | 0% | 10% | 31% | 18% |
